Measurements as given in ChEMBL document CHEMBL3593182, “Phytochemical Investigation of the Constituents Derived from the Australian Plant Macropidia fuliginosa” (2015).
Active and inactive are the calls of the source. The calls are words filed in the database; no cut-off is given here.

How the values were obtained:
Escherichia coli [1] = assay: Antimicrobial activity against Escherichia coli ATCC 25922 assessed as zone of inhibition at 1639 uM incubated overnight at 37 degC; type: functional, organism-based
How it was run: (§1)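 Pure isolates screened against a panel of five bacteria and one fungus, each at a single concentration within 1639–5230 μM. A commercial antibiotic and antifungal agent were tested in parallel as references. Growth inhibition was recorded as the zone of inhibition.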

Staphylococcus aureus [2] = assay: Antimicrobial activity against Staphylococcus aureus ATCC 25923 assessed as zone of inhibition at 1639 uM incubated overnight at 37 degC; type: functional, organism-based; how it was run: as §1
Staphylococcus aureus [3] = assay: Antimicrobial activity against methicillin-resistant Staphylococcus aureus 344/2-32 assessed as zone of inhibition at 1639 uM incubated overnight at 37 degC; type: functional, organism-based
Pseudomonas aeruginosa [4] = assay: Antimicrobial activity against Pseudomonas aeruginosa ATCC 27853 assessed as zone of inhibition at 1639 uM incubated overnight at 37 degC; type: functional, organism-based; how it was run: as §1
Streptococcus pyogenes [5] = assay: Antimicrobial activity against Streptococcus pyogenes 345/1 assessed as zone of inhibition at 1639 uM incubated overnight at 37 degC; type: functional, organism-based; how it was run: as §1
Candida albicans [6] = assay: Antimicrobial activity against Candida albicans ATCC 10231 assessed as zone of inhibition at 1639 uM incubated overnight at 37 degC; type: functional, organism-based; how it was run: as §1
Escherichia coli [7] = assay: Antimicrobial activity against Escherichia coli ATCC 25922 assessed as zone of inhibition at 2762 uM incubated overnight at 37 degC; type: functional, organism-based; how it was run: as §1
Staphylococcus aureus [8] = assay: Antimicrobial activity against Staphylococcus aureus ATCC 25923 assessed as zone of inhibition at 2762 uM incubated overnight at 37 degC; type: functional; details: read-out: IZ; how it was run: as §1
Staphylococcus aureus [9] = assay: Antimicrobial activity against methicillin-resistant Staphylococcus aureus 344/2-32 assessed as zone of inhibition at 2762 uM incubated overnight at 37 degC; type: functional, organism-based
Pseudomonas aeruginosa [10] = assay: Antimicrobial activity against Pseudomonas aeruginosa ATCC 27853 assessed as zone of inhibition at 2762 uM incubated overnight at 37 degC; type: functional, organism-based; how it was run: as §1
Streptococcus pyogenes [11] = assay: Antimicrobial activity against Streptococcus pyogenes 345/1 assessed as zone of inhibition at 2762 uM incubated overnight at 37 degC; type: functional; details: read-out: IZ; how it was run: as §1
Candida albicans [12] = assay: Antimicrobial activity against Candida albicans ATCC 10231 assessed as zone of inhibition at 2762 uM incubated overnight at 37 degC; type: functional, organism-based; how it was run: as §1
Escherichia coli [13] = assay: Antimicrobial activity against Escherichia coli ATCC 25922 assessed as zone of inhibition at 2450 uM incubated overnight at 37 degC; type: functional, organism-based; how it was run: as §1
Staphylococcus aureus [14] = assay: Antimicrobial activity against Staphylococcus aureus ATCC 25923 assessed as zone of inhibition at 2450 uM incubated overnight at 37 degC; type: functional, organism-based; how it was run: as §1
Staphylococcus aureus [15] = assay: Antimicrobial activity against methicillin-resistant Staphylococcus aureus 344/2-32 assessed as zone of inhibition at 2450 uM incubated overnight at 37 degC; type: functional, organism-based
Pseudomonas aeruginosa [16] = assay: Antimicrobial activity against Pseudomonas aeruginosa ATCC 27853 assessed as zone of inhibition at 2450 uM incubated overnight at 37 degC; type: functional, organism-based; how it was run: as §1
Streptococcus pyogenes [17] = assay: Antimicrobial activity against Streptococcus pyogenes 345/1 assessed as zone of inhibition at 2450 uM incubated overnight at 37 degC; type: functional, organism-based; how it was run: as §1
Candida albicans [18] = assay: Antimicrobial activity against Candida albicans ATCC 10231 assessed as zone of inhibition at 2450 uM incubated overnight at 37 degC; type: functional, organism-based; how it was run: as §1
Escherichia coli [19] = assay: Antimicrobial activity against Escherichia coli ATCC 25922 assessed as zone of inhibition at 2211 uM incubated overnight at 37 degC; type: functional, organism-based; how it was run: as §1
Staphylococcus aureus [20] = assay: Antimicrobial activity against Staphylococcus aureus ATCC 25923 assessed as zone of inhibition at 2211 uM incubated overnight at 37 degC; type: functional; details: read-out: IZ; how it was run: as §1
Staphylococcus aureus [21] = assay: Antimicrobial activity against methicillin-resistant Staphylococcus aureus 344/2-32 assessed as zone of inhibition at 2211 uM incubated overnight at 37 degC; type: functional, organism-based
Pseudomonas aeruginosa [22] = assay: Antimicrobial activity against Pseudomonas aeruginosa ATCC 27853 assessed as zone of inhibition at 2211 uM incubated overnight at 37 degC; type: functional, organism-based; how it was run: as §1
Streptococcus pyogenes [23] = assay: Antimicrobial activity against Streptococcus pyogenes 345/1 assessed as zone of inhibition at 2211 uM incubated overnight at 37 degC; type: functional; details: read-out: IZ; how it was run: as §1
Candida albicans [24] = assay: Antimicrobial activity against Candida albicans ATCC 10231 assessed as zone of inhibition at 2211 uM incubated overnight at 37 degC; type: functional, organism-based; how it was run: as §1
Escherichia coli [25] = assay: Antimicrobial activity against Escherichia coli ATCC 25922 assessed as zone of inhibition at 3675 uM incubated overnight at 37 degC; type: functional, organism-based; how it was run: as §1
Staphylococcus aureus [26] = assay: Antimicrobial activity against Staphylococcus aureus ATCC 25923 assessed as zone of inhibition at 3675 uM incubated overnight at 37 degC; type: functional, organism-based; how it was run: as §1
Staphylococcus aureus [27] = assay: Antimicrobial activity against methicillin-resistant Staphylococcus aureus 344/2-32 assessed as zone of inhibition at 3675 uM incubated overnight at 37 degC; type: functional, organism-based
Pseudomonas aeruginosa [28] = assay: Antimicrobial activity against Pseudomonas aeruginosa ATCC 27853 assessed as zone of inhibition at 3675 uM incubated overnight at 37 degC; type: functional, organism-based; how it was run: as §1
Streptococcus pyogenes [29] = assay: Antimicrobial activity against Streptococcus pyogenes 345/1 assessed as zone of inhibition at 3675 uM incubated overnight at 37 degC; type: functional, organism-based
Candida albicans [30] = assay: Antimicrobial activity against Candida albicans ATCC 10231 assessed as zone of inhibition at 3675 uM incubated overnight at 37 degC; type: functional, organism-based; how it was run: as §1
Escherichia coli [31] = assay: Antimicrobial activity against Escherichia coli ATCC 25922 assessed as zone of inhibition at 3875 uM incubated overnight at 37 degC; type: functional, organism-based; how it was run: as §1
Staphylococcus aureus [32] = assay: Antimicrobial activity against Staphylococcus aureus ATCC 25923 assessed as zone of inhibition at 3875 uM incubated overnight at 37 degC; type: functional; details: read-out: IZ; how it was run: as §1
Staphylococcus aureus [33] = assay: Antimicrobial activity against methicillin-resistant Staphylococcus aureus 344/2-32 assessed as zone of inhibition at 3875 uM incubated overnight at 37 degC; type: functional, organism-based
Pseudomonas aeruginosa [34] = assay: Antimicrobial activity against Pseudomonas aeruginosa ATCC 27853 assessed as zone of inhibition at 3875 uM incubated overnight at 37 degC; type: functional; details: read-out: IZ; how it was run: as §1
Streptococcus pyogenes [35] = assay: Antimicrobial activity against Streptococcus pyogenes 345/1 assessed as zone of inhibition at 3875 uM incubated overnight at 37 degC; type: functional, organism-based
Candida albicans [36] = assay: Antimicrobial activity against Candida albicans ATCC 10231 assessed as zone of inhibition at 3875 uM incubated overnight at 37 degC; type: functional, organism-based; how it was run: as §1

SMILES: C[C@@H]1O[C@@H](OC[C@H]2O[C@@H](Oc3c(-c4ccc(O)c(O)c4)oc4cc(O)cc(O)c4c3=O)[C@H](O)[C@@H](O)[C@@H]2O)[C@H](O)[C@H](O)[C@H]1O
- inhibition zone (IZ) (Escherichia coli [1]): inactive
- inhibition zone (IZ) (Staphylococcus aureus [2]): inactive
- inhibition zone (IZ) (Staphylococcus aureus [3]): inactive
- inhibition zone (IZ) (Pseudomonas aeruginosa [4]): inactive
- inhibition zone (IZ) (Streptococcus pyogenes [5]): inactive
- inhibition zone (IZ) (Candida albicans [6]): inactive

SMILES: O=Cc1cc(O)c2c(-c3cc(O)cc(O)c3)c(-c3ccc(O)cc3)oc2c1
- inhibition zone (IZ) (Escherichia coli [7]): inactive
- zone of inhibition at 2762 µM (Staphylococcus aureus [8]): 1 mm
- inhibition zone (IZ) (Staphylococcus aureus [9]): inactive
- inhibition zone (IZ) (Pseudomonas aeruginosa [10]): inactive
- zone of inhibition at 2762 µM (Streptococcus pyogenes [11]): 1 mm
- inhibition zone (IZ) (Candida albicans [12]): inactive

SMILES: COC(OC)c1cc(O)c2c(-c3cc(O)cc(O)c3)c(-c3ccc(O)cc3)oc2c1
- inhibition zone (IZ) (Escherichia coli [13]): inactive
- inhibition zone (IZ) (Staphylococcus aureus [14]): inactive
- inhibition zone (IZ) (Staphylococcus aureus [15]): inactive
- inhibition zone (IZ) (Pseudomonas aeruginosa [16]): inactive
- inhibition zone (IZ) (Streptococcus pyogenes [17]): inactive
- inhibition zone (IZ) (Candida albicans [18]): inactive

SMILES: Oc1ccc(/C=C/c2cc(O)c3c(-c4cc(O)cc(O)c4)c(-c4ccc(O)cc4)oc3c2)cc1
- inhibition zone (IZ) (Escherichia coli [19]): inactive
- zone of inhibition at 2211 µM (Staphylococcus aureus [20]): 2 mm
- inhibition zone (IZ) (Staphylococcus aureus [21]): inactive
- inhibition zone (IZ) (Pseudomonas aeruginosa [22]): inactive
- zone of inhibition at 2211 µM (Streptococcus pyogenes [23]): 1 mm
- inhibition zone (IZ) (Candida albicans [24]): inactive

SMILES: O=C1C(O)=Cc2cccc3ccc(-c4ccccc4)c1c23
- inhibition zone (IZ) (Escherichia coli [25]): inactive
- inhibition zone (IZ) (Staphylococcus aureus [26]): inactive
- inhibition zone (IZ) (Staphylococcus aureus [27]): inactive
- inhibition zone (IZ) (Pseudomonas aeruginosa [28]): inactive
- inhibition zone (IZ) (Streptococcus pyogenes [29]): inactive
- inhibition zone (IZ) (Candida albicans [30]): inactive

SMILES: O=C1C(=O)c2c(-c3ccccc3)ccc3cccc1c23
- inhibition zone (IZ) (Escherichia coli [31]): inactive
- zone of inhibition at 3875 µM (Staphylococcus aureus [32]): 2 mm
- inhibition zone (IZ) (Staphylococcus aureus [33]): inactive
- zone of inhibition at 3875 µM (Pseudomonas aeruginosa [34]): 1 mm
- inhibition zone (IZ) (Streptococcus pyogenes [35]): inactive
- inhibition zone (IZ) (Candida albicans [36]): inactive
